Assay results as given in ChEMBL document CHEMBL4715825, “Synthesis and biological evaluations of marine oxohexadecenoic acids: PPARα/γ dual agonism and anti-diabetic target gene effects” (Eur J Med Chem, 2018).
Calls of active or inactive are those of the source. The calls are words filed in the database; no cut-off is given here.

Legend:
SGBS [1] = test: Effect on diabetic complication pathway in 8 day differentiated human SGBS cells assessed as downregulation of AGE-RAGE signalling genes at 25 uM incubated for 8 days by Illumina sequencing method; type: functional, cell-based
In short: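 SGBS cells were differentiated 4 days in Quickdiff supplemented with compound:BSA or rosiglitazone, then 4 days in 3FC. Total RNA was extracted, and strand-specific TruSeq libraries were sequenced on NextSeq 500 (2×75 bp paired-end). Reads were aligned to hg19 with Tophat/Bowtie and counted as RPKM by Cufflinks. Values are log2 fold over day 0 cells, grouped into KEGG gene sets (n = 2-4).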

[2] = target: T1, Peroxisome proliferator-activated receptor alpha (Homo sapiens) (UniProt Q07869); test: Agonist activity at human PPARalpha in 8 day differentiated human SGBS cells assessed as increase in […] gene expression at 25 uM incubated for 24 hrs by SYBR-green based qPCR analysis; type: cell-based; settings: filed as agonist
T1 sequence (whole entry): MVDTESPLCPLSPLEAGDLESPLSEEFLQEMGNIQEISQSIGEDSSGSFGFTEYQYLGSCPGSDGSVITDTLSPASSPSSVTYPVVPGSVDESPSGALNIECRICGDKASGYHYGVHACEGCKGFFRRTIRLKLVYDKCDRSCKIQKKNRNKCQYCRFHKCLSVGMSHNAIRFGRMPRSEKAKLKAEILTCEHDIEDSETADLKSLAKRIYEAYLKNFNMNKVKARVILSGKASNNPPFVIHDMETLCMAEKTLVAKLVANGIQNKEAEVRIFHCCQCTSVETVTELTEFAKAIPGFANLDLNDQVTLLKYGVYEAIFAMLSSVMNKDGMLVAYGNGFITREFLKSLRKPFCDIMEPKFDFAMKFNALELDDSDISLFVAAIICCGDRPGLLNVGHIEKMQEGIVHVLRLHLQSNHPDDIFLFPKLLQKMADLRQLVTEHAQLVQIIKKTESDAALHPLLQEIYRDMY
In short: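 SGBS preadipocytes were seeded at passage P6-P8 and grown to confluence. They were differentiated for 4 days in Quickdiff (3FC plus dexamethasone, IBMX and rosiglitazone), then kept in 3FC with medium renewed every fourth day. On day 8, cells were stimulated for 24 h in 3FC with compound:BSA or rosiglitazone. SYBR-green qPCR used gene-specific primers. Data are mean ± SEM of three biological replicates in duplicate.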

[3] = target: T1, Peroxisome proliferator-activated receptor alpha (Homo sapiens); test: Agonist activity at human PPARalpha in human HuH-7 cells assessed as increase in ACOX1 gene expression at 50 uM incubated for 24 hrs by SYBR-green based qPCR analysis; type: cell-based
In short: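 Cells were seeded at 2×10^5 per well and treated 24 h later with compound in DMSO (final 0.1%). The next day, cells were washed and scraped into RLT buffer. RNA was isolated, and target gene mRNA was quantified by SYBR-green qPCR with specific primers.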

[4] = target: T2, Peroxisome proliferator-activated receptor gamma (Homo sapiens) (UniProt P37231); test: Agonist activity at recombinant human PPARgamma LBD (205 to 505 residues) expressed in African green monkey COS-1 cells at 25 to 50 uM incubated for 18 hrs by luciferase reporter gene assay; type: cell-based; settings: filed as agonist, dose 25-50 µM
T2 sequence (whole entry): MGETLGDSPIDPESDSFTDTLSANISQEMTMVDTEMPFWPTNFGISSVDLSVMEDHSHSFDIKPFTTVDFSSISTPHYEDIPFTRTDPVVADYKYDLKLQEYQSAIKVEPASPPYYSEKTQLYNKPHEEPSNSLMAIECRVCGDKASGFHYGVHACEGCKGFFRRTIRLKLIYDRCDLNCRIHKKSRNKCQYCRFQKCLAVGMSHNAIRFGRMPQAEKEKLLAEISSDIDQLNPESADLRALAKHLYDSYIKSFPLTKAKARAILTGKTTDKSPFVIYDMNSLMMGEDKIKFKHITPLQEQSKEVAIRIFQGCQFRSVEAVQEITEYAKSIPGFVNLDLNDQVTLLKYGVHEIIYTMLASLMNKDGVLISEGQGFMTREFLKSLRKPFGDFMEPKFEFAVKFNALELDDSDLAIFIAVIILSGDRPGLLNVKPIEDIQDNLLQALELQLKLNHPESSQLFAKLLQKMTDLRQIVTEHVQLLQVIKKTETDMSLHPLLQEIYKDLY
In short: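 Transient Gal4 one-hybrid assay in COS-1 cells (7×10^4 per well), transfected 24 h after seeding. Plasmids were Gal4-DBD fused to the human nuclear receptor LBD, a 5×UAS-SV40 luciferase reporter and pRL-CMV Renilla control. Ligand in DMSO (final 0.1%) was added 5 h post-transfection. Dual-luciferase activity was read after 18 h, expressed as RLU, from three biological replicates in quadruplicate.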

SGBS [5] = test: Induction of adipogenesis in 8 day differentiated human SGBS cells assessed as increase in PLIN1 mRNA expression at 25 uM measured upto 12 days by qRT-PCR analysis; type: functional, cell-based; settings: time day <=12
In short: (§1)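 SGBS cells were grown to confluence (day 0). Quickdiff medium was supplemented with compound or rosiglitazone for 4 days, followed by 3FC medium. DMSO or DMSO:BSA served as control. RNA was harvested on days 0, 4, 8 and 12, and expression was measured by SYBR-green qPCR. Data are mean ± SEM of at least three biological replicates in duplicate.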

SGBS [6] = test: Induction of adipogenesis in 8 day differentiated human SGBS cells assessed as increase in SCD1 mRNA expression at 25 uM measured upto 12 days by qRT-PCR analysis; type: functional, cell-based; settings: time day <=12; in short: as §1
SGBS [7] = test: Induction of adipogenesis in 8 day differentiated human SGBS cells assessed as increase in CD36 mRNA expression at 25 uM measured upto 12 days by qRT-PCR analysis; type: functional, cell-based; settings: time day <=12; in short: as §1
SGBS [8] = test: Induction of adipogenesis in 8 day differentiated human SGBS cells assessed as increase in ADIPOQ mRNA expression at 25 uM measured over 12 days by qRT-PCR analysis; type: functional, cell-based; settings: time 12.0 day; in short: as §1
SGBS [9] = test: Induction of adipogenesis in 8 day differentiated human SGBS cells assessed as increase in UCP1 mRNA expression at 25 uM measured over 12 days by qRT-PCR analysis; type: functional, cell-based; settings: time 12.0 day
In short: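 SGBS preadipocytes (passage P6-P8) were grown to confluence (day 0), then differentiated 4 days in Quickdiff (3FC with 25 nM dexamethasone, 0.5 mM IBMX) supplemented with 25 µM oxo-fatty acid (as BSA complex), then in 3FC medium with medium renewed every fourth day. Cells were harvested on days 0, 4, 8 and 12. mRNA was measured by SYBR green qPCR. Data are mean ± SEM from at least 3 biological replicates run in duplicate.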

SGBS [10] = test: Induction of adipogenesis in 8 day differentiated human SGBS cells assessed as increase in volume of lipid droplets at 25 uM measured upto 12 days by oil-O-red staining based inverted microscopic analysis; type: functional, cell-based; settings: time day <=12
In short: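 SGBS cells were differentiated in Quickdiff for 4 days, supplemented with 25 µM oxo-fatty acid or 2 µM rosiglitazone, then in 3FC to day 8. Controls were DMSO (0.025%) or BSA (4.2 µM). Cells were fixed in 4% paraformaldehyde for 15 min and stained 15 min with Oil Red O for neutral lipids. They were imaged by inverted microscope at 10× and 40×. Three biological replicates were run in duplicate.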

[11] = target: T2, Peroxisome proliferator-activated receptor gamma (Homo sapiens); test: Agonist activity at human PPARgamma in 8 day differentiated human SGBS cells assessed as decrease in […] gene expression at 25 uM incubated for 24 hrs by SYBR-green based qPCR analysis; type: cell-based; settings: filed as agonist

CCCCC/C=C/C(=O)CCCCCCCC(=O)O
Activity (SGBS [1]): Active | Activity [2]: Active | Activity [3]: inactive | Activity [4]: Active | Activity (SGBS [5]): Active | Activity (SGBS [6]): Active | Activity (SGBS [7]): Active | Activity (SGBS [8]): Active | Activity (SGBS [9]): Active | Activity (SGBS [10]): Active | Activity [11]: Active

CCCCCCCC(=O)/C=C/CCCCCC(=O)O
Activity (SGBS [1]): Active | Activity [2]: Active | Activity [3]: inactive | Activity [4]: Active | Activity (SGBS [5]): Active | Activity (SGBS [6]): Active | Activity (SGBS [7]): Active | Activity (SGBS [8]): Active | Activity (SGBS [9]): Active | Activity (SGBS [10]): Active | Activity [11]: Active
